# In the library only some 4.2% were active in any assay of this set; here they are far more common.
# HDAC3 inhib = blocks human histone deacetylase 3. recombinant HDAC3, fluorogenic peptide/trypsin coupled, fluorescence. AID 2718. O15379. inhibition, % at 8.3 µM. 320,000 tested, 0.15% active; in the data active = inhibition above about 26%, passing the limit was not always enough
# PfM18AAP inh = blocks P. falciparum M18 aspartyl aminopeptidase. recombinant PfM18AAP, H-Glu-NHMec fluorogenic cleavage. inhibition, % at 7.35 µM. 290,000 tested, 1.2% active. AID 1822;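 active = inhibition above the campaign mean inhibition over all tested compounds plus 3 SD, cut at about 28% in these data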;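 note: 0% = plate median of test compound wells and 100% = 2 mM ZnCl2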
# SENP1 FRET inh = SENP1 (human) catalytic domain inhibition | Q9P0U3 | recombinant SENP1 catalytic domain, CyPet-SUMO1-YPet FRET cleavage | inhibition, % at 10 µM | 360,000 tested, 0.21% active;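 active = inhibition at least 30% at 10 µM, raw YFP signal under a set limit, fluorescence ratio 0.5 to 1.5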;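 note: 0% = enzyme with DMSO and 100% = no enzyme wells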
# Target sequence (Q9P0U3 419-644 limits assumed): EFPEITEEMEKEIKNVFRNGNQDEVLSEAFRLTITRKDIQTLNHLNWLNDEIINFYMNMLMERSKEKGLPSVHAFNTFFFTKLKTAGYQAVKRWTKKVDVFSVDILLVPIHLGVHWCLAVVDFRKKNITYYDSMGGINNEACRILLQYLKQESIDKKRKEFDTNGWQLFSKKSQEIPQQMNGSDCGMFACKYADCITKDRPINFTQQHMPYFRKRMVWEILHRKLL
#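 Assay system: hSENP1 catalytic domain, recombinant. Amount: SENP1 enzyme, 20 pM final. Schedule: 50 min reaction, RT, dark. Technique: FRET, CFP and YFP emission. Control set: no-enzyme wells low, DMSO-plus-enzyme wells high control.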
# FXN GAA850 act = frataxin GAA850 promoter activation. HEK293 lucGAA850 FXN promoter luciferase reporter, 24 h; percent of 10 µM SAHA response. activation, % at 6 µM. 360,000 tested, 0.56% active;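 active = activation above the average of all compounds screened plus 3 SD, cutoff fixed separately per campaign, cut at about 7.5% in these data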;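 note: 0% = DMSO wells and 100% = 10 µM SAHA wells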
# AHR act = activates the human aryl hydrocarbon receptor; AID 2796; activation, % at 5 µM; 320,000 tested, 2.5% active; AHR-responsive luciferase reporter cells, luminescence; P35869; in the data active = activation above about 47%;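 note: 0% = vehicle wells and 100% = reference agonist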
# Fh CTSL1 inh = counter-screen for PFM18AAP inhibitors: inhibitors of F. hepatica cathepsin L1; 300,000 tested, 0.49% active; recombinant F. hepatica cathepsin L1, Z-Leu-Arg-MCA fluorescence; inhibition, % at 5.96 µM;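 active = inhibition above the mean of all tested compounds plus 3 SD, set per screening campaign, cut at about 17% in these data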;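 note: 0% = plate median of test compound wells and 100% = 1 µM Z-Phe-Ala-diazomethylketone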
# Numbers without * were called inactive; . = no result given.
SMILES,HDAC3 inhib,PfM18AAP inh,SENP1 FRET inh,FXN GAA850 act,AHR act,Fh CTSL1 inh
COC(=O)Nc1nc2ccc(SC(C)C)cc2[nH]1,0,.,1,2,25,3
O=C(O)CC/C(=N\Nc1ccc(Cl)cc1)c1cccs1,5,4,-4,1,61*,3
CCN1C(=O)[C@@H]2[C@@H]3CN(S(=O)(=O)c4ccc(C)cc4)[C@@H](c4ccccc4Cl)[C@@H]3C(=O)C[C@@H]2C1=O,.,.,-1,.,.,.
CC1CCCC(C)N1C(=O)COC(=O)c1cccnc1Cl (stereo unspecified),4,.,0,1,-1,.
S=C(NCc1ccccc1)Nc1ccc(Oc2ccccc2)cc1,-1,6,-1,2,74*,-11
O=C(Nc1cc(NC(=O)c2ccccc2F)ccc1Cl)c1ccccc1,7,4,0,1,79*,-1
CN(C)c1ccc(/C=N\Nc2ccccn2)cc1,7,-4,-5,5,11,3
O=C(N(c1ccccn1)c1ccccn1)C12CC3CC(CC(C3)C1)C2,-2,1,1,7,7,-2
COc1ccc(C(C)=O)cc1COc1ccc(F)cc1,5,-9,0,2,13,1
CCCNC(=O)C1(C)CCN1C(=O)c1ccc(C(C)(C)C)cc1 (stereo unspecified),.,.,0,1,.,.
O=C(Oc1ccc(-c2nnco2)cc1)c1ccco1,63*,.,3,1,-1,-6
Cc1cccc(C)c1-n1nnnc1C1(C)CCC(=O)N1CC(F)(F)F (stereo unspecified),.,.,3,.,.,.
CC(C)(C)c1csc(N/N=C/c2ccc(O)cc2)n1,6,7,-4,6,72*,-7
CC(=O)Nc1ccc(C(=O)CSc2cc(C)c3cccc(C)c3n2)cc1,.,3,-9,-1,66*,4
Cc1nc(N)sc1-c1csc(Nc2cccc(O)c2)n1,6,31*,-12,1,71*,1
O=C(c1cc(COc2ccc(F)cc2F)on1)N1CCSCC1,0,-7,1,6,0,1
Cc1nn(-c2ccccc2)c(N2CCCC2)c1C=O,8,-7,-1,1,3,2
[O-][n+]1c2ccccc2c2n1CCCN=C2c1ccc(Cl)cc1,3,.,-1,2,51*,-3
CCC1CCCCN1CCCNC(=O)C1CC(=O)N(CCc2ccccc2)C1 (stereo unspecified),-1,-5,-4,4,2,28*
CCn1c(=O)c(-c2cc(=O)[nH][nH]2)c(O)c2ccccc21,0,31*,-5,1,0,-6
CCCCC/C=C\C/C=C\C/C=C\C/C=C\CCCC(=O)O,4,.,.,.,-2,22*
C/C(=N/NC(=O)CC1N=C(Cc2ccccc2)NNC1=O)c1cccnc1 (stereo unspecified),0,1,4,2,62*,2
COC(=O)C[C@@H]1C=C[C@@H](NS(=O)(=O)c2ccc(OC)cc2)[C@@H](CO)O1,.,.,4,.,.,.
CCCCCCC(=O)N(O)C1CC(=O)N(c2ccc(F)cc2)C1=O (stereo unspecified),79*,-1,-3,4,-3,-10
Cc1ccccc1-c1nnn(Cc2cccc(S(=O)(=O)N3CCOCC3)c2)n1,-5,.,1,-1,0,.
SMILES,HDAC3 inhib,PfM18AAP inh,SENP1 FRET inh,FXN GAA850 act,AHR act,Fh CTSL1 inh
COc1ccccc1Oc1ccc(-c2cnc3ccccc3n2)cc1[N+](=O)[O-],0,-1,-5,-1,55*,-1
O=C(NC(=S)NCC1CCCO1)c1ccc([N+](=O)[O-])cc1 (stereo unspecified),5,-6,1,3,4,1
CN=Cc1nc(-c2ccccc2)oc1O,10,0,2,2,21,7
C/C(=N\Nc1nc(N)cc(Cl)n1)c1cccc(N)c1,4,4,0,7,65*,-2
Nc1nc(N)nc(-c2cc(C(F)(F)F)ccc2Cl)n1,28*,.,2,2,4,1
COc1cc(-c2nc3c4ccccc4nc(=S)n3[nH]2)cc(OC)c1OC,3,2,-3,0,71*,1
O=C(CSc1ccccn1)N1CCN(C(=O)CSc2ccccn2)CC1,-11,.,2,-1,-1,-1
O=C1c2ccccc2C(=O)C1c1nccc2ccccc12,12,-1,-13,5,51*,-1
COc1ccc(N=Cc2c(O)n(-c3ccc(OC)cc3)c(=O)c3ccccc23)cc1,4,0,-30,1,-3,2
O=C(NCC(=O)N1CCN(S(=O)(=O)c2ccc3c(c2)OCCO3)CC1)c1ccccc1F,-4,.,-2,0,1,.
COc1ccccc1-c1c(C)oc2cc(OC(=O)c3ccco3)ccc2c1=O,31*,11,1,0,-1,-8
O=C(NNC(=O)c1cc(-c2ccncc2)nc2ccccc12)c1ccccc1O,1,.,-1,0,14,2
CN(C)C1(CN=Cc2cc(Cl)cc([N+](=O)[O-])c2O)CCCCC1,1,30*,5,2,-2,1
COc1ccccc1C(=O)Nc1nc2cc3c(cc2s1)OCO3,.,11,1,6,44,-12
CCOC(=O)N1CCC(NC(=O)c2cc(COc3ccccc3SC)on2)CC1,4,1,-1,0,-2,-1
O=C(CSc1nnc(CNC(=O)c2ccc(F)cc2)o1)Nc1nccs1,0,30*,-1,-1,-1,0
Brc1cccc(C2Nc3cccc4cccc(c34)N2)c1,-4,24,8,0,35,-2
O=C1C(O)=C(O)C(=O)c2ccccc21,3,.,4,-2,15,61*
CCN(CC)C1CCN(C(=O)CCn2nnnc2CN2CCOCC2)C1 (stereo unspecified),6,1,0,0,-2,-1
COc1cccc([C@@H]2Oc3ccc(OC)cc3C(=O)[C@H]2OC(=O)NCc2ccc3c(c2)OCO3)c1,-2,-3,.,.,54*,0
CCN(CC(=O)Nc1c(F)cccc1F)C(=O)CCc1nc2cc(S(=O)(=O)N3CCOCC3)ccc2n1C,-4,.,1,1,1,1
O=C(/C=C/c1c(F)cccc1Cl)N1CCc2ccccc2C1,7,3,0,2,-4,3
Cc1oc(-c2ccccc2)cc1C(=O)NCc1ccncc1,0,5,4,0,25,0
Cc1cc(=O)[nH]n(CCO)c1=O,1,0,1,0,-1,0
CCOC(=O)C1=C(c2ccccc2)NC(=O)NC1c1cc(OC)c(OC)c(OC)c1 (stereo unspecified),0,.,-1,-1,-1,.
CC(C)(C)n1[nH]c2c3c(ccc2c1=O)C(=O)c1ccccc1C3=O,0,-2,2,-3,50*,4
C=CCOc1cccc(C(=O)Nc2ncn[nH]2)c1,1,25,0,1,58*,1
Cc1c(C(=O)N/N=C/c2cccnc2)sc(=S)n1C,12,6,3,-1,36,0
Cc1ccc(NC2=C(Cl)C(=O)OC2OC(=O)c2ccco2)cc1C (stereo unspecified),12,1,-1,2,-1,54*

# From PubChem BioAssay
